Key:
[1] = target: T1, Alpha-1A adrenergic receptor (Rattus norvegicus, UniProt P43140); assay: Antagonistic activity at alpha1A adrenoceptor in Sprague-Dawley rat vas deferens assessed as inhibition of noradrenaline-induced contractions after 0.5 hrs in presence of alpha2/beta adrenoceptor blocker yohimbine, propranolol by Schild plot analysis; details: read-out: pA2 (converted)
T1 sequence (P43140 whole entry): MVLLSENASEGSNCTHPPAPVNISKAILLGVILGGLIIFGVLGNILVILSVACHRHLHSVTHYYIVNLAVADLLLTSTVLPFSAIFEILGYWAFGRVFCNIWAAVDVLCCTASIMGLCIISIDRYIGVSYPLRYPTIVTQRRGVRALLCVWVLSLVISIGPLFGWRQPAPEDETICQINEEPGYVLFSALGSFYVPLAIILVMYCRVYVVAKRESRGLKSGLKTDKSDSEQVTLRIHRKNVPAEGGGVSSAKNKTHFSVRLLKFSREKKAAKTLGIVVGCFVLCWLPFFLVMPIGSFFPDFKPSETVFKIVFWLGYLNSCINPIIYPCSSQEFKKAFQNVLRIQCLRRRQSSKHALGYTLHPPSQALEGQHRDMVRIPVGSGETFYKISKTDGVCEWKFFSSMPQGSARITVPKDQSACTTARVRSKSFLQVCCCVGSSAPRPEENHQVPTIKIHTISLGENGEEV

[2] = target: T2, Alpha-1B adrenergic receptor (Rattus norvegicus, UniProt P15823); assay: Antagonistic activity at alpha1B adrenoceptor in Sprague-Dawley rat spleen assessed as inhibition of noradrenaline-induced contractions after 0.5 hrs in presence of alpha2/beta adrenoceptor blocker yohimbine, propranolol by Schild plot analysis; type: tissue-based; details: read-out: pA2 (converted)
T2 sequence (P15823 whole entry): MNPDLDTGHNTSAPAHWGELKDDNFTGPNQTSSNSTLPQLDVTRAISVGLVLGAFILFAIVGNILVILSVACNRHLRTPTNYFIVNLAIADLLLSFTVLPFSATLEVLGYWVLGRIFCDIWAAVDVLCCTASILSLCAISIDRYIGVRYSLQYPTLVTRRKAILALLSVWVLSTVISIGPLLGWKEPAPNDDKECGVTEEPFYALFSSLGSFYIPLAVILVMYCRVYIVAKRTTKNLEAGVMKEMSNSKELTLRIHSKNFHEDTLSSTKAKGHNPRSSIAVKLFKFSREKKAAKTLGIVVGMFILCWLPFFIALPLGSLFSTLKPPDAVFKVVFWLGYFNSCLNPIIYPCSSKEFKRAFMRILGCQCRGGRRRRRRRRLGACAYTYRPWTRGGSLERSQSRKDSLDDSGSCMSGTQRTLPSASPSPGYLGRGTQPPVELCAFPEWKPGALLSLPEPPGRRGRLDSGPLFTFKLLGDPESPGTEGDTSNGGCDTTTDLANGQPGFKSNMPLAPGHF

[3] = target: T3, Alpha-1D adrenergic receptor (Rattus norvegicus, UniProt P23944); assay: Antagonistic activity at alpha1D adrenoceptor in Sprague-Dawley rat thoracic aorta assessed as inhibition of noradrenaline-induced contractions after 0.5 hrs in presence of alpha2/beta adrenoceptor blocker yohimbine, propranolol by Schild plot analysis; details: read-out: pA2 (converted)
T3 sequence (P23944 whole entry): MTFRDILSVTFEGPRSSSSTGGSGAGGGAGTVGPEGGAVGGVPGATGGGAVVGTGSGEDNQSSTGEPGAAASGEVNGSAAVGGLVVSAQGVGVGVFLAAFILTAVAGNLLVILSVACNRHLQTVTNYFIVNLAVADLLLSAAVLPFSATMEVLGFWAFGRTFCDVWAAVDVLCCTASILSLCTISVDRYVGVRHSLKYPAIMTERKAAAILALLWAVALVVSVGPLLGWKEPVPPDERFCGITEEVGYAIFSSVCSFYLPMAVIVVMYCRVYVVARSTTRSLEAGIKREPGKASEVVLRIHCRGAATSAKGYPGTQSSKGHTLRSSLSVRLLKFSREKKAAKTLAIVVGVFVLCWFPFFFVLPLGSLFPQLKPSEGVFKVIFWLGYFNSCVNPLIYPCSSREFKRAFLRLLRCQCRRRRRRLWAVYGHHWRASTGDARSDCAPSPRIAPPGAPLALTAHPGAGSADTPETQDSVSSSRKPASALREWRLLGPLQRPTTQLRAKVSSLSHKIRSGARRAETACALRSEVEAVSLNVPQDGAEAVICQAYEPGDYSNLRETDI
Summary of the method: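 Isolated tissue rings (aorta rings about 4 mm) held in Krebs–Henseleit buffer (pH 7.4, 37 °C, O2/CO2 19:1), equilibrated 1.5 h under optimal tension, primed three times with noradrenaline, then washed. Antagonist preincubated 0.5 h. Noradrenaline concentration–response curves run 1 h apart, without and with antagonist, in continuous yohimbine and propranolol. Responses expressed as % of pre-incubation NA Emax.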

Rattus norvegicus [4] = organism: Rattus norvegicus; assay: Selectivity ratio of antilog of change in pA2 for alpha1A adrenoceptor in Sprague-Dawley rat vas deferens to antilog of change in pA2 for alpha1B adrenoceptor in Sprague-Dawley rat spleen
Rattus norvegicus [5] = organism: Rattus norvegicus; assay: Selectivity ratio of antilog of change in pA2 for alpha1D adrenoceptor in Sprague-Dawley rat thoracic aorta to antilog of change in pA2 for alpha1B adrenoceptor in Sprague-Dawley rat spleen
Rattus norvegicus [6] = organism: Rattus norvegicus; assay: Selectivity ratio of antilog of change in pA2 for alpha1D adrenoceptor in Sprague-Dawley rat thoracic aorta to antilog of change in pA2 for alpha1A adrenoceptor in Sprague-Dawley rat vas deferens

COc1ccc(N2CCN(CC(O)COc3cccc4[nH]c5ccccc5c34)CC2)cc1 (configuration not stated)
Kb [1]: 1860 nM | Kb [2]: 6920 nM | Kb [3]: 87.1 nM | Selectivity ratio (Rattus norvegicus [4]): 3.7 | Selectivity ratio (Rattus norvegicus [5]): 79.4 | Selectivity ratio (Rattus norvegicus [6]): 21.4

COc1ccc(OC)c(N2CCN(CC(O)COc3cccc4[nH]c5ccccc5c34)CC2)c1 (configuration not stated)
Kb [1]: 437 nM | Kb [2]: 74.1 nM | Kb [3]: 141 nM | Selectivity ratio (Rattus norvegicus [4]): 0.2 | Selectivity ratio (Rattus norvegicus [5]): 0.5 | Selectivity ratio (Rattus norvegicus [6]): 3.1

Source: ChEMBL document CHEMBL4428128, “Design, synthesis, crystal structure, biological evaluation and molecular docking studies of carbazole-arylpiperazine derivatives” (Bioorg Med Chem, 2016)
